Measurements as given in paper PMC7951180 (Nature cell biology, 2020).

Legend:
TRIM63 = TRIM63 (Homo sapiens, UniProt Q969Q1); test: Screen of small molecule inhibitors targeting TRIM63; assay type: biochemical; settings: library of 2027 bioactive compounds; Ub-DMD (Lys3584) antibody, OD450
Outline: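 The library screen measured DMD poly-ubiquitination by sandwich ELISA, with His6-TUBE capture and Ub-DMD (Lys3584) antibody detection read at OD450. Background-subtracted mean absorbance per compound was normalised to DMSO-treated samples and expressed as log2 fold change.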

hiPS-SkMCs [1] = test: IF staining / IB of DMD and Ub-DMD; assay type: cell-based, human; settings: iPS-SkMCs and iPS-CMs derived from BMD patients; Nifenazone 10 μM, 72 hours
Outline: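 Skeletal muscle cells came from iPSCs reprogrammed from fibroblasts of a healthy donor (GM09503) and four BMD donors (GM04981, GM02298, GM05089, GM04569). iPSCs were kept feeder-free on Matrigel in mTeSR1. For IF, myoblasts on collagen I-coated coverslips grew to confluence, then spent 4 days in myotube medium before 4% paraformaldehyde fixation. IF intensity combined average staining and percentage of positive cells; n=5 independent experiments, two-way ANOVA. Immunoblots were repeated twice.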

hiPS-SkMCs [2] = test: Immunoprecipitation and immunoblotting in hiPS-SkMCs; assay type: cell-based, human; settings: IB; for Ub-DMD in K3584R mutant knockin BMD iPS-SkMCs: GM04981 K3584R
Dmd C3333Y mice [3] = test: IF staining of DMD and Ub-DMD; assay type: in vivo, mouse; settings: Dmd C3333Y mice QUA, AGR mimics 10 mg/kg subQ every three days, Nifenazone 10 mg/kg i.p. daily, n=5
Outline: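 Quadriceps sections from Dmd WT and Dmd C3333Y mice on control or test mimics, vehicle, or daily i.p. drug were immunostained for DMD and Ub-DMD (Lys3584). Intensity was quantified from average staining intensity and percentage of positively stained cells. Mean±SD, n=5 animals/group, one-way ANOVA.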

Dmd C3333Y mice [4] = test: Forelimb grip strength test of treated Dmd C3333Y mice; assay type: in vivo, mouse; settings: AGR mimics 10 mg/kg subQ every three days, Nifenazone 10 mg/kg i.p. daily
Dmd C3333Y mice [5] = test: Fibrotic area in the heart of treated Dmd C3333Y mice; assay type: in vivo, mouse; settings: 4 to 24 weeks of age, AGR mimics 10 mg/kg subQ every three days, Nifenazone 10 mg/kg i.p. daily, n=5
Outline: (§1)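 Male and female Dmd WT and Dmd C3333Y mice were dosed from 4 weeks to 16 or 24 weeks of age. […] Groups were randomised by age and sex. Left ventricular values or cardiac fibrotic area percentage are reported as mean±SD, n=5/group, one-way ANOVA.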

Dmd C3333Y mice [6] = test: Echocardiography; assay type: in vivo, mouse; settings: 4 to 24 weeks of age, AGR mimics 10 mg/kg subQ every three days, Nifenazone 10 mg/kg i.p. daily, n=5
Outline: as §1

Body weight measurement = assay type: in vivo, mouse; settings: Dmd C3333Y mice from 4 weeks of age; AGR mimics 10 mg/kg subQ every three days; Nifenazone 10 mg/kg i.p. daily
Outline: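 Weighed weekly in male Dmd WT (scramble- or vehicle-treated) and Dmd C3333Y mice during dosing from 4 weeks of age, to 16 weeks for the i.p. drug arm. AGR-Scr and AGR-H19 mut served as control mimics. Mean±SD, n=5 mice/group, two-way ANOVA.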

Blood biochemistry = assay type: in vivo, mouse; settings: Dmd C3333Y mice from 4 weeks of age; AGR mimics 10 mg/kg subQ every three days; Nifenazone 10 mg/kg i.p. daily
mdx mice = test: IF staining of DMD and Ub-DMD in QUA of mdx mice with PPMO23 exon skipping; assay type: in vivo, mouse; settings: PPMO23 15 mg/kg i.v. biweekly alone, or with AGR-H19 10 mg/kg s.q. every three days or Nifenazone 10 mg/kg i.p. daily; 4 to 24 weeks of age; n=5
Outline: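 Controls were male C57BL/10J mice on scramble RNA plus vehicle, and mdx mice on scramble. Quadriceps were immunostained for DMD and Ub-DMD, and intensity was scored as average intensity × percentage positive cells. Mean±SD, n=5/condition, one-way ANOVA.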

indicated genes = test: RT-qPCR of indicated genes and microRNAs; settings: Dmd C3333Y QUA; 10 mg/kg subQ every three days
Pharmacokinetics = assay type: in vivo, mouse; settings: biotin-labeled, 10 mg/kg single dose, wild type C57BL/6 mice, 3–72 hours; dot-blot, n=5 animals per time point
Outline: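 A single 10 mg/kg dose of biotinylated H19 mimic (i.p. or subQ) or AGR-H19 (subQ) was given to wild type C57BL/6 mice. Muscle, heart, liver, kidney and lung were taken at 3, 12, 24, 48 or 72 h. Small RNA was dot-blotted against a 2-fold standard series of 1 μg–1 pg and detected with streptavidin-HRP. Levels are given as ng/g tissue, with PK parameters from nonlinear regression. n=5/time point.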

[7] = Serum IGF1 and IGF2 concentration; assay type: in vivo, mouse; settings: Dmd C3333Y mice; 10 mg/kg subQ every three days
Outline: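 Serum IGF1 and IGF2 were measured in Dmd WT and Dmd C3333Y mice under the treatment arms. AGR mimics were dosed from 4 weeks of age to 16 or 24 weeks. Mean±SD, n=5 mice/group, one-way ANOVA.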

Sequence of TRIM63 (Q969Q1 whole entry): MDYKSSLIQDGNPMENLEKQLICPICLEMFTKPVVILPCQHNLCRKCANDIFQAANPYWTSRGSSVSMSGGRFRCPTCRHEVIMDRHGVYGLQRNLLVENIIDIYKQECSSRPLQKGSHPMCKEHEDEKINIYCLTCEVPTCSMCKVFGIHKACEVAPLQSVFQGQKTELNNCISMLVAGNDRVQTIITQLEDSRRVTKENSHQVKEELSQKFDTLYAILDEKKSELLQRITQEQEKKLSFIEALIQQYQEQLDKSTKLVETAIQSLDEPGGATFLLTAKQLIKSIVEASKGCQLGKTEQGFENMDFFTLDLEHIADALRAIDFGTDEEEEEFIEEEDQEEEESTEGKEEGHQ

## Cc1c(NC(=O)c2cccnc2)c(=O)n(-c2ccccc2)n1C [Nifenazone]
TRIM63
  Inhibition of the enzymatic activities of TRIM63 in vitro (screen): effective inhibition
hiPS-SkMCs [1]
  Dystrophin protein stability: stabilized dystrophin
  Status of Ub-DMD (Lys3584): attenuated
hiPS-SkMCs [2]
  Ub-DMD in K3584R mutant knockin BMD iPS-SkMCs: minimally affected
hiPS-SkMCs [2]; vehicle or NIF
  Ub-DMD in hiPS-SkMCs upon NIF treatment: inhibited
Dmd C3333Y mice [3]
  Dystrophin level in skeletal muscle: restored
  Ub-DMD level in skeletal muscle: decreased
Dmd C3333Y mice [4]
  Muscle strength: significantly improved
Dmd C3333Y mice [5]
  Fibrotic area in the heart: reduced
Dmd C3333Y mice [6]
  Heart function (left ventricular ejection fraction and fraction shortening): improved
Body weight measurement
  Body weight: minimally affected
Blood biochemistry
  Liver or kidney function: minimally affected
Mdx mice
  Dystrophin protein in skeletal muscle of mdx mice: significantly increased
  Ub-DMD (poly-Ub) in skeletal muscle of mdx mice: reduced

## N-terminal-ELTNEIPAELTNEIPA-Linker-5'-[2’-F-C][2’-F-U][2’-F-C][2’-F-U][2’-F-U][2’-F-U][2’-F-G][2’-F-U][2’-F-U][2’-F-U][2’-F-C][2’-F-U][2’-F-G][2’-F-A][2’-F-G][2’-F-C][2’-F-U][2’-F-U][2’-F-U][2’-F-C][2’-F-C][2’-F-U][2’-F-G][2’-F-U][2’-F-C][2’-F-U][2’-F-U][2’-F-U][2’-F-C][2’-F-C]-3' [AGR-H19]
hiPS-SkMCs [2]
  Ub-DMD in K3584R mutant knockin BMD iPS-SkMCs: minimally affected
Indicated genes
  Expression status of microRNAs tested: minimal effects
Pharmacokinetics
  Amount in skeletal and cardiac muscles after dosing: substantial amount
Dmd C3333Y mice [3]
  Dystrophin level in skeletal muscle: elevated
  Ub-DMD level in skeletal muscle: reduced
Dmd C3333Y mice [4]
  Muscle strength: improved
Dmd C3333Y mice [5]
  Fibrotic area in the heart: reduced
Dmd C3333Y mice [6]
  Heart function (left ventricular ejection fraction and fraction shortening): increased
Body weight measurement
  Body weight: minimal effects
Blood biochemistry
  Liver or kidney function: minimal effects
[7]
  Serum IGF1/IGF2: minimal effects
Mdx mice
  Dystrophin protein in skeletal muscle of mdx mice: significantly increased
  Ub-DMD (poly-Ub) in skeletal muscle of mdx mice: reduced

## RXRRBRRXRRBRXB [PPMO23]
Mdx mice
  Dystrophin protein in skeletal muscle of mdx mice: partially restored
  Ub-DMD (poly-Ub) in skeletal muscle of mdx mice: robust
